Measurements taken from ChEMBL document CHEMBL1154186, “Synthesis, kinase inhibitory potencies, and in vitro antiproliferative evaluation of new Pim kinase inhibitors” (J Med Chem, 2009).

What was measured:
[1] = molecular target: Serine/threonine-protein kinase PAK 5 (Homo sapiens) (UniProt Q9P286); assay: Inhibition of PAK5 assessed as residual enzyme activity at 10 uM relative to untreated control
Procedure, shortened: (§1)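 Kinases of human origin, except CK1δ, which is rat. Run in 50 mM Tris/HCl pH 7.5, 0.1 mM EGTA, 0.1% 2-mercaptoethanol and 10 mM Mg acetate, with [γ-33P]ATP at 20 µM, 30 min at 21 °C. Acid-stopped and captured on P81 filters. Compound tested at 10 µM; residual % of uninhibited control, duplicate determinations.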

[2] = molecular target: Tyrosine-protein kinase CSK (Homo sapiens) (UniProt P41240); assay: Inhibition of CSK assessed as residual enzyme activity at 10 uM relative to untreated control; procedure, shortened: as §1
[3] = molecular target: T1, Serine/threonine-protein kinase D1 (Homo sapiens) (UniProt Q15139); assay: Inhibition of PKD1 assessed as residual enzyme activity at 10 uM relative to untreated control
T1 sequence (whole entry): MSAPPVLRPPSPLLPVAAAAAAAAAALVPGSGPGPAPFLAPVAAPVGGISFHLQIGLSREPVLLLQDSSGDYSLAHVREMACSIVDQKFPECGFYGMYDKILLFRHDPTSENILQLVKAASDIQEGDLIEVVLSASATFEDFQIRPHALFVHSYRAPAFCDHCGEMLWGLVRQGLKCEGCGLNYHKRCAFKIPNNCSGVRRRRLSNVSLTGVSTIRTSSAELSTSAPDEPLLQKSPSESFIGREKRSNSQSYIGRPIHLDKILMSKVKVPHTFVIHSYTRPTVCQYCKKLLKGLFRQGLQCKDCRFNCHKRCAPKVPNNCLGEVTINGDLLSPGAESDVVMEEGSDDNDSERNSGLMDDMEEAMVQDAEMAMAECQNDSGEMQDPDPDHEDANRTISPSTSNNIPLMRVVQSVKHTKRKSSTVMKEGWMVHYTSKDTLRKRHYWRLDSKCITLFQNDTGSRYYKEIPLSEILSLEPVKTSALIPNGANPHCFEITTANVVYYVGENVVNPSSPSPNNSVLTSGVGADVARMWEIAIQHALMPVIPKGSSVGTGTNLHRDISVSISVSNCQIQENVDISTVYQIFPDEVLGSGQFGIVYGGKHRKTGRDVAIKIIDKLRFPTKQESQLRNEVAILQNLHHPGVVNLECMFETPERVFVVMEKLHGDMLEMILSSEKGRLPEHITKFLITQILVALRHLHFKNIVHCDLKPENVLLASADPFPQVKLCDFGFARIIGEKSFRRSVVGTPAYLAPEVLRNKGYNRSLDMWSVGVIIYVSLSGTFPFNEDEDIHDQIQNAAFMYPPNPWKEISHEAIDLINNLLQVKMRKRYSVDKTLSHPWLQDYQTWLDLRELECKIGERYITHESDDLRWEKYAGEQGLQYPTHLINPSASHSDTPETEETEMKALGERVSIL

[4] = molecular target: Calcium/calmodulin-dependent protein kinase type 1 (Homo sapiens) (UniProt Q14012); assay: Inhibition of CaMK1 assessed as residual enzyme activity at 10 uM relative to untreated control
[5] = molecular target: Myosin light chain kinase, smooth muscle (Homo sapiens) (UniProt Q15746); assay: Inhibition of smMLCK assessed as residual enzyme activity at 10 uM relative to untreated control
[6] = molecular target: T2, Serine/threonine-protein kinase Chk1 (Homo sapiens) (UniProt O14757); assay: Inhibition of CHK1 assessed as residual enzyme activity at 10 uM relative to untreated control; procedure, shortened: as §1
T2 sequence (whole entry): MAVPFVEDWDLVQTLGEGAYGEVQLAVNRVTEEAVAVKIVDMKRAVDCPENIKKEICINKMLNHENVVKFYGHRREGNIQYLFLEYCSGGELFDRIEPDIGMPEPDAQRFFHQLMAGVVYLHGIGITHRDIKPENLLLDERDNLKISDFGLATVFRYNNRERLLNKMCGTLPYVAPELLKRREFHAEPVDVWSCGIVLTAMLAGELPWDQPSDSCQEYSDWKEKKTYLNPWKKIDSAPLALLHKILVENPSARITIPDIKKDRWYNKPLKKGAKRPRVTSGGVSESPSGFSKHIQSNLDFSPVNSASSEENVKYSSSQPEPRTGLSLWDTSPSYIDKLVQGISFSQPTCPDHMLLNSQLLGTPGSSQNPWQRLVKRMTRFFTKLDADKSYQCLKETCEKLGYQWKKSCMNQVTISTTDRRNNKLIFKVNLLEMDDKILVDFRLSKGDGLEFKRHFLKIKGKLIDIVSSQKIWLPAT

[7] = molecular target: T3, Aurora kinase C (Homo sapiens) (UniProt Q9UQB9); assay: Inhibition of AURORA C assessed as residual enzyme activity at 10 uM relative to untreated control
T3 sequence (whole entry): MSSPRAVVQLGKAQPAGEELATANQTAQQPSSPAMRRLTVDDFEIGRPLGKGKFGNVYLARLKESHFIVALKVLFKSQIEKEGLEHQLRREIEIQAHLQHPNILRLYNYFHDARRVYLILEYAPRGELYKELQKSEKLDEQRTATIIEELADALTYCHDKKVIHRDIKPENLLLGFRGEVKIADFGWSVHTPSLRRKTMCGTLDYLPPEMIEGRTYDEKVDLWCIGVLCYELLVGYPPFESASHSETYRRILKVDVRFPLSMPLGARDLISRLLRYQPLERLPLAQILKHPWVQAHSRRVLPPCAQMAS
Procedure, shortened: (§2)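 Radiometric filter-binding assay at 21 °C for 30 min. Mix: 50 mM Tris/HCl pH 7.5, 0.1 mM EGTA, 0.1% 2-mercaptoethanol, 10 mM Mg acetate and [γ-33P]ATP (800 cpm/pmol) at 5 µM. Stopped with orthophosphoric acid and spotted on P81. Compound at 10 µM; activity given as % remaining versus no-inhibitor control, duplicates. Kinases human full-length unless noted.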

[8] = Inhibition of CK2 assessed as residual enzyme activity at 10 uM relative to untreated control; procedure, shortened: as §2
[9] = molecular target: Serine/threonine-protein kinase Nek6 (Homo sapiens) (UniProt Q9HC98); assay: Inhibition of NEK6 assessed as residual enzyme activity at 10 uM relative to untreated control
Procedure, shortened: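 Assayed with [γ-33P]ATP at 50 µM and 10 mM Mg acetate in 50 mM Tris/HCl pH 7.5, 0.1 mM EGTA, 0.1% 2-mercaptoethanol, 30 min, 21 °C. Phosphoric acid stop, P81 filter capture. ERK2 and Lck are mouse; AMPK is rat. 10 µM compound; % activity remaining relative to control without inhibitor, duplicates.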

[10] = molecular target: Serine/threonine-protein kinase pim-2 (Homo sapiens) (UniProt Q9P1W9); assay: Inhibition of Pim-2 assessed as residual enzyme activity at 10 uM relative to untreated control
[11] = Inhibition of CK1 assessed as residual enzyme activity at 10 uM relative to untreated control
[12] = test system: MKK1 (Oryctolagus cuniculus); assay: Inhibition of MKK1 assessed as residual enzyme activity at 10 uM relative to untreated control
RSK1 (Rattus norvegicus) = assay: Inhibition of RSK1 assessed as residual enzyme activity at 10 uM relative to untreated control

Chain of Serine/threonine-protein kinase Nek6 (Homo sapiens) (Q9HC98 whole entry): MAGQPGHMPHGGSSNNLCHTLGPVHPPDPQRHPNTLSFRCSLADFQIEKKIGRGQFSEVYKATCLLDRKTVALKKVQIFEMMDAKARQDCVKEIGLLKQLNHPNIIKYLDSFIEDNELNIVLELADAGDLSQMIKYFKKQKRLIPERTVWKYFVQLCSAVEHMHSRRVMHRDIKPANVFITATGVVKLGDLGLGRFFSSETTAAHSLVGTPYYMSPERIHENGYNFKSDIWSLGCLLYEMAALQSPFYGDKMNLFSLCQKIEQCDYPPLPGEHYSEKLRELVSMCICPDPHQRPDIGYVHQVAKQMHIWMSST
Chain of Myosin light chain kinase, smooth muscle (Homo sapiens) (Q15746 whole entry): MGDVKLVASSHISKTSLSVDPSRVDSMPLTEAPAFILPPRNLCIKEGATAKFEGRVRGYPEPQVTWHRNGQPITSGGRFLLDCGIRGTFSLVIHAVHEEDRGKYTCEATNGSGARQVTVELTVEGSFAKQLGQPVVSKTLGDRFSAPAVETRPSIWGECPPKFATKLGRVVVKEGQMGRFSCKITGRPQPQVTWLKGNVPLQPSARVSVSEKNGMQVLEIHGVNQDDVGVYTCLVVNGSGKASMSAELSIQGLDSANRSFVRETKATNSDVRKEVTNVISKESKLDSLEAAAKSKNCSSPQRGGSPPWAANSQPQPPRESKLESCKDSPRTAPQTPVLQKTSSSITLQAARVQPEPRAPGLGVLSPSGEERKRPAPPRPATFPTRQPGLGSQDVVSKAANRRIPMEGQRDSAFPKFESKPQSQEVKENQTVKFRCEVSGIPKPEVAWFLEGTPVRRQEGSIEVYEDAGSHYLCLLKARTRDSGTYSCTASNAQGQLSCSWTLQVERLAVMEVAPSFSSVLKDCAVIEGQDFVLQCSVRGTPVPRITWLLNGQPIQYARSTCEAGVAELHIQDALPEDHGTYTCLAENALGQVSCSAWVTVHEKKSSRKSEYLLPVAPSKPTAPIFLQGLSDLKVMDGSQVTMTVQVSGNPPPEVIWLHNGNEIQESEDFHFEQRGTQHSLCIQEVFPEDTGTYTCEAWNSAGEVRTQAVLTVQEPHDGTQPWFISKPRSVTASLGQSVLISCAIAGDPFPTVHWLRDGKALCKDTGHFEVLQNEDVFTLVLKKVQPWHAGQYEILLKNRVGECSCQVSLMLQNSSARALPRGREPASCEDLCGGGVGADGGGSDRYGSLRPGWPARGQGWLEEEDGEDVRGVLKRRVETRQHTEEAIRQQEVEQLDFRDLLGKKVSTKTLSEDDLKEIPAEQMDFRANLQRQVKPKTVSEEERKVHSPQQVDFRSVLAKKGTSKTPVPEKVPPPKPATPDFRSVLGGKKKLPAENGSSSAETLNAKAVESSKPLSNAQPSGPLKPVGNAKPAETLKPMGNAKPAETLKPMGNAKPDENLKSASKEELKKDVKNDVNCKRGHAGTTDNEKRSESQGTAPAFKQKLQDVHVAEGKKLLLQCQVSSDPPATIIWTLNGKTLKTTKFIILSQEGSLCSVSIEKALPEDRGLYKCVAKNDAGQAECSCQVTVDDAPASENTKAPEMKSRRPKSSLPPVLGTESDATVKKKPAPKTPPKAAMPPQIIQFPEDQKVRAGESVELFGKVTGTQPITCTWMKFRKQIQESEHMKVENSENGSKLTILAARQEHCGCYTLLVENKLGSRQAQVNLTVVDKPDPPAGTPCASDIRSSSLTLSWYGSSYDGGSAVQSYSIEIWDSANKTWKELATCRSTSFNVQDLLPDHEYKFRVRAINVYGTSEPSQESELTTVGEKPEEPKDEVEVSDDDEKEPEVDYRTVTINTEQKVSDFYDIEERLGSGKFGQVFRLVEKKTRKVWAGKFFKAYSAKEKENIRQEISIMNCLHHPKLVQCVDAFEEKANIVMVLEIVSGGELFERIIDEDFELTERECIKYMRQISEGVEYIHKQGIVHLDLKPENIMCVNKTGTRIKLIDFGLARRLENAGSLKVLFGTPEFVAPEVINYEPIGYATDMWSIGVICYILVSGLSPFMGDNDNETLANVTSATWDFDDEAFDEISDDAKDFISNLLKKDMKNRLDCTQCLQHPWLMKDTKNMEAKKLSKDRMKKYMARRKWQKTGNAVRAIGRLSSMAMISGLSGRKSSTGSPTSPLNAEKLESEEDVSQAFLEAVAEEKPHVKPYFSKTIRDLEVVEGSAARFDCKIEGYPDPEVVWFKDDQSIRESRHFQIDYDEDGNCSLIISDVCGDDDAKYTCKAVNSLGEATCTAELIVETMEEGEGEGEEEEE
Chain of Tyrosine-protein kinase CSK (Homo sapiens) (P41240 2-450 limits assumed): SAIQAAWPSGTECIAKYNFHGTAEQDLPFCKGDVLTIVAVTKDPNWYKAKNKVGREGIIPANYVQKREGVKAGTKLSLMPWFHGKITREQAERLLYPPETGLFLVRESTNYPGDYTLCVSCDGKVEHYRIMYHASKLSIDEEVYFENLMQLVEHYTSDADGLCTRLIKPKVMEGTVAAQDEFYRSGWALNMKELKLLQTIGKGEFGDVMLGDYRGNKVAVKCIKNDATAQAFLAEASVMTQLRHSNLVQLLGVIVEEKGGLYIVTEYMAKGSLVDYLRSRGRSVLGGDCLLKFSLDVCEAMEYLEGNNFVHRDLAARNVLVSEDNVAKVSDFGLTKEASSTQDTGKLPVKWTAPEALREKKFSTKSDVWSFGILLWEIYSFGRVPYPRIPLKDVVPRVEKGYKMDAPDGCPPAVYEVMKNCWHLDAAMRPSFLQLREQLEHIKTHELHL
Chain of Serine/threonine-protein kinase PAK 5 (Homo sapiens) (Q9P286 whole entry, looked up): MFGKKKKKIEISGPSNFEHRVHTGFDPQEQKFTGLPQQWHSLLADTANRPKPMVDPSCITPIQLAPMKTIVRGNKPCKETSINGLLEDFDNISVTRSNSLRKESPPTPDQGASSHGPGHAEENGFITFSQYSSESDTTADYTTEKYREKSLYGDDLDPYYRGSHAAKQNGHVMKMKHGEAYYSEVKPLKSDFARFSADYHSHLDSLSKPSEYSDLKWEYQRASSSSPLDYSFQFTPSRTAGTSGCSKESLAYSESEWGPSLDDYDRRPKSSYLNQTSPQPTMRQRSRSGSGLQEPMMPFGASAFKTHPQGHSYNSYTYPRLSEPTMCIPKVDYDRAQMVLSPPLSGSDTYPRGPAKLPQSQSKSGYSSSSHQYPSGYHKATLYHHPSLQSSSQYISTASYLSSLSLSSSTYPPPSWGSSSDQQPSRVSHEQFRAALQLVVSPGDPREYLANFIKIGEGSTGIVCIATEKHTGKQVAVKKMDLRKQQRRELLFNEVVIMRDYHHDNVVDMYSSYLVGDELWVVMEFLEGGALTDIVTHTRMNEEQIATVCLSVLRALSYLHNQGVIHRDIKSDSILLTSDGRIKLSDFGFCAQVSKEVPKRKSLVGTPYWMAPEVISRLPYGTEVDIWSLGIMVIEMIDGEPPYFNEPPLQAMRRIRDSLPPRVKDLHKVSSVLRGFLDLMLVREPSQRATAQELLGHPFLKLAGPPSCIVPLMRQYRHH
Chain of Calcium/calmodulin-dependent protein kinase type 1 (Homo sapiens) (Q14012 whole entry, looked up): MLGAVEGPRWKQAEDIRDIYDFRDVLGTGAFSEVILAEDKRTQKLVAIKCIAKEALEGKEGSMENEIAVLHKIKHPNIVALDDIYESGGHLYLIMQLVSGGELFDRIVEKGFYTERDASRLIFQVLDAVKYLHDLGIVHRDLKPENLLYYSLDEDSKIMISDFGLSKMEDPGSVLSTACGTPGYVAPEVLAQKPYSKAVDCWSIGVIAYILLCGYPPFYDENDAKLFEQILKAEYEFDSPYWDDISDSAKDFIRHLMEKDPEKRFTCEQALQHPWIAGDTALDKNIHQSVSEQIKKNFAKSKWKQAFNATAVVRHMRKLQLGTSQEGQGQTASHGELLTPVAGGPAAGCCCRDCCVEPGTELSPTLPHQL
Chain of Serine/threonine-protein kinase pim-2 (Homo sapiens) (Q9P1W9 whole entry, looked up): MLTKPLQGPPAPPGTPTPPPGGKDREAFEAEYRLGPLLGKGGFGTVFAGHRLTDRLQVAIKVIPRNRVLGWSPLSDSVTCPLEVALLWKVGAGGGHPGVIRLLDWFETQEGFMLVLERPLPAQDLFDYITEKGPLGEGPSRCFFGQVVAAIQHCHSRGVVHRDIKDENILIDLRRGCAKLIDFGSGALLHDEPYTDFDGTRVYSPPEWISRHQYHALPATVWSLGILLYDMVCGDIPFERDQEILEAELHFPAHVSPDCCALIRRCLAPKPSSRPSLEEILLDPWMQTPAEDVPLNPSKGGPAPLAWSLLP

Row | Compound | Activity [1] | Activity [2] | Activity [3] | Activity [4] | Activity [5] | Activity [6] | Activity [7] | Activity [8] | Activity [9] | Activity [10] | Activity [11] | Activity [12] | Activity (RSK1 (Rattus norvegicus))
1 | c1ccc2c(c1)[nH]c1c2ccc2cc[nH]c21 | 82% | 98% | 83% | 29% | 86% | 123% | 85% | 91% | 90% | 62% | 107% | 87% | 105%
2 | c1ccc2c(c1)[nH]c1c3cc[nH]c3ccc21 | 99% | 72% | 71% | 80% | 82% | 112% | 99% | 96% | 71% | 77% | 99% | 75% | 99%
3 | O=Cc1c[nH]c2ccc3c4ccccc4[nH]c3c12 | 96% | 87% | 87% | 36% | 91% | 101% | 104% | 98% | 86% | 102% | 113% | 104% | 120%
4 | O=Cc1c[nH]c2c1ccc1c3ccccc3[nH]c12 | 87% | 74% | 28% | 71% | 60% | 97% | 79% | 62% | 78% | – | – | – | –
